The source of these data is ChEMBL document CHEMBL4152367, “Discovery of a Potent Thiazolidine Free Fatty Acid Receptor 2 Agonist with Favorable Pharmacokinetic Properties” (J Med Chem, 2018).

In data set [1] the target is T1, Free fatty acid receptor 3 (Homo sapiens) (UniProt O14843).
T1 sequence (whole entry): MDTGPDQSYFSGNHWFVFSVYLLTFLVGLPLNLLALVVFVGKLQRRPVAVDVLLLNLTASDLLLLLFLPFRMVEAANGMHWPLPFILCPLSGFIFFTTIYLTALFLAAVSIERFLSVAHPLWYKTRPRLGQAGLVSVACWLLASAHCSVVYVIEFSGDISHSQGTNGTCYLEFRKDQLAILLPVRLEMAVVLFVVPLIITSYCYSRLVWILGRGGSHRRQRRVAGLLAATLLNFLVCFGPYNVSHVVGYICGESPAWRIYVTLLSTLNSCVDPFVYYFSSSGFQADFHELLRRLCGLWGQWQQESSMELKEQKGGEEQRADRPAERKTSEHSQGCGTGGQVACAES
The experiment in a line: Agonist activity at FFA3R (unknown origin) up to 100 uM. In kind it is functional.

Data set [2] addresses T2, Free fatty acid receptor 4 (Homo sapiens) (UniProt Q5NUL3).
T2 sequence (whole entry): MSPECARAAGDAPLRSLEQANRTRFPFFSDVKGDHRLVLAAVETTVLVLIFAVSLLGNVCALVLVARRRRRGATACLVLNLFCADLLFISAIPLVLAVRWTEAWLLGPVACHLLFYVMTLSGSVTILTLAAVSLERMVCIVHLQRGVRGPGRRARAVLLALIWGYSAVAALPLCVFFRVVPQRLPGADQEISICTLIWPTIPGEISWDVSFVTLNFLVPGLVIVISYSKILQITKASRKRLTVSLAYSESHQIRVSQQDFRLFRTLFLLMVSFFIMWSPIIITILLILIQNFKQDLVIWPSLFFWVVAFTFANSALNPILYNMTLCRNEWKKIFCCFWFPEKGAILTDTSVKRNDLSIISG
The experiment in a line: Agonist activity at human FFA4 receptor expressed in HEK293 cells assessed as induction of calcium flux at 10 uM by fluorimetry. In kind it is functional, cell-based. For orientation: Calcium flux is commonly read through the fluorescence of an indicator in the cells.

The target of data set [3] is T3, Peroxisome proliferator-activated receptor alpha (Homo sapiens) (UniProt Q07869).
T3 sequence (whole entry): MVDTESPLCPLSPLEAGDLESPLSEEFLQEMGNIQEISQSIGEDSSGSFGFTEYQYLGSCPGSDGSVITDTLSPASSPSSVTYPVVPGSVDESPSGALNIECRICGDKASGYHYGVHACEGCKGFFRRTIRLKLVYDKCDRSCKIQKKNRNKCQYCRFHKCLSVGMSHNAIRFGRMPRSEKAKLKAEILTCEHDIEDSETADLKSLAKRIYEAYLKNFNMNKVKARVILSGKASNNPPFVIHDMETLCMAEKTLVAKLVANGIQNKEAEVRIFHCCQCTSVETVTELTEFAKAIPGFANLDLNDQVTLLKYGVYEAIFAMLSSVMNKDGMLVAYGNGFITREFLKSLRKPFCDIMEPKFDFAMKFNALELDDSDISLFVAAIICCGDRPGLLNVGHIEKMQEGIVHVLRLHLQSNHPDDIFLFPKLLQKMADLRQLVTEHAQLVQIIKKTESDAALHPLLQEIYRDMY
The experiment in a line: Agonist activity at human PPARalpha expressed in Escherichia coli assessed as induction of calcium flux at 10 uM by fluorimetry.

The target in data set [4] is T4, Peroxisome proliferator-activated receptor gamma (Homo sapiens) (UniProt P37231).
T4 sequence (whole entry): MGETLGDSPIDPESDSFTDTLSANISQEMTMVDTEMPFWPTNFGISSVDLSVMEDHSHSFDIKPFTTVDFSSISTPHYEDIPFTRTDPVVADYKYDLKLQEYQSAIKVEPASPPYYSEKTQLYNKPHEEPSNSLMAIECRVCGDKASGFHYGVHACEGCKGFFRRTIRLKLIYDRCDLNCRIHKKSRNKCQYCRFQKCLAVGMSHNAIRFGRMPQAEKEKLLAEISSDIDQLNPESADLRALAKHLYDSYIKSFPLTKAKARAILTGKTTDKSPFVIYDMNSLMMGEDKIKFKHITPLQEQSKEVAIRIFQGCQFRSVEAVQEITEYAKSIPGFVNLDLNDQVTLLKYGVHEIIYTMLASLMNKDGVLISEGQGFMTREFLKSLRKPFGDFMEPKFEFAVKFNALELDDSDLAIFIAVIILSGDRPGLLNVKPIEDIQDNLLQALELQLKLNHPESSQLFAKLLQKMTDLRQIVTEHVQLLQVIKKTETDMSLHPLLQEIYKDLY
As to the kind of experiment: Agonist activity at human PPARgamma expressed in Escherichia coli assessed as induction of calcium flux at 10 uM by fluorimetry.

The target of data set [5] is T4, Peroxisome proliferator-activated receptor gamma (Homo sapiens). As to the kind of experiment: Antagonist activity at human PPARgamma expressed in Escherichia coli assessed as inhibition of rosiglitazone-induced calcium flux at 10 uM by fluorimetry.
Data set [6] addresses T5, Oxysterols receptor LXR-alpha (Homo sapiens) (UniProt Q13133).
T5 sequence (whole entry): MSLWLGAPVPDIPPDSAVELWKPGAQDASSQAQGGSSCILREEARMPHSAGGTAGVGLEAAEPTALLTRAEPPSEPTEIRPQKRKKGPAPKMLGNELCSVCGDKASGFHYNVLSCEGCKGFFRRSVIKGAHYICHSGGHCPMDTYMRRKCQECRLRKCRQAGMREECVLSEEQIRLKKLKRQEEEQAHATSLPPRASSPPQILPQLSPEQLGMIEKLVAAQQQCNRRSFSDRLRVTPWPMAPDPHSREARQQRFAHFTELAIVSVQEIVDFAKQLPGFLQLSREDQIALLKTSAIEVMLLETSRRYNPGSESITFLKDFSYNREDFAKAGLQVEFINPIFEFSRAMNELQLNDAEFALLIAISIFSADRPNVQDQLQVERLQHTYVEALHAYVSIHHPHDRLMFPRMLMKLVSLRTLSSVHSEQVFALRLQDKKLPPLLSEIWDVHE
As to the kind of experiment: Agonist activity at human LXRalpha expressed in Escherichia coli assessed as induction of calcium flux at 10 uM by fluorimetry.

For data set [7], the target named is T5, Oxysterols receptor LXR-alpha (Homo sapiens). The experiment in a line: Antagonist activity at human LXRalpha expressed in Escherichia coli assessed as inhibition of T0901317-induced calcium flux at 10 uM by fluorimetry.
Data set [8] is described as follows: Aqueous solubility of the compound in PBS buffer at pH 7.4 after 24 hrs by HPLC analysis. In kind it is physicochemical.
Data set [9] can be described thus: Chemical stability of the compound in PBS buffer at 37 degC after 3 weeks. In kind it is physicochemical. The following applies: read-out: Stability. The procedure, abridged:
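Chemical stability: 50 µM compound (diluted from 10 mM DMSO stock) in 10 mM phosphate buffer, pH 7.4, shaken at 37 °C; sampled at intervals over 3 weeks. Remaining compound by HPLC peak area relative to the 0 time point; duplicate runs, each injected twice.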

Data set [10] in a line: Half life in Balb/c mouse at 5 mg/kg, iv by HPLC-MS/MS analysis. The data set is classed as ADME, organism-based. The following applies: in vivo. The method in brief: (§1)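 Balb/c mice dosed at 5 mg/kg iv or 10 mg/kg po. Plasma concentrations over time used to derive t1/2, AUC0–∞, Vd and total clearance (iv), and tmax, Cmax, AUC0–∞ and oral bioavailability (po).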
Data set [11] can be described thus: Tmax in Balb/c mouse at 10 mg/kg, po by HPLC-MS/MS analysis. The data set is classed as ADME, organism-based. The following applies: in vivo. The procedure, abridged:
as §1

The nature of data set [12]: AUC (0 to infinity) in Balb/c mouse at 10 mg/kg, po by HPLC-MS/MS analysis. The data set is classed as ADME, organism-based. Also on record: dose 10 mg/kg, route oral, time infinity. To be noted: in vivo. The method in brief: as §1
Data set [13] can be described thus: Oral bioavailability in Balb/c mouse at 10 mg/kg by HPLC-MS/MS analysis. In kind it is ADME, organism-based. The following applies: in vivo. The procedure, abridged:
as §1

The structures appear in SMILES notation. Values after ≈ are worked out from the molar mass of the structure shown. Active and inactive are the calls of the source. The rule behind the calls is not given here.

As for `Cc1noc(C)c1-c1ccc(C(=O)N2[C@@H](c3ccccc3Cl)SC[C@H]2C(=O)O)cc1`, the outcome in data set [1], in data set [2], in [3], in data set [4] and in [6] was inactive. Besides, the inhibition result in data set [5] and in data set [7] was “inactive” in each case. Also, in data set [8], the solubility (in general, the dissolved amount per volume that the medium holds) at 24 h was 182 µM (≈ 80.6 µg/mL). The remaining at […] in data set [9] was found to be 97.6%. Besides, the half-life (in general, how long it takes for the measured level to halve) in data set [10] was 2.3 h. In addition, the Tmax (in general, the time at which the peak concentration occurs) in data set [11] is 0.25 h. The AUC(0-inf) (usually the area under the concentration-time curve extrapolated to infinity) in data set [12] is 2600 ng·h/mL. In addition, the bioavailability (in general, dose-corrected exposure relative to a reference, in per cent) in data set [13] was 32%.
